Experimental data published in paper PMC6733264 (ACS chemical biology, 2019).
Square brackets hold non-standard residues; d marks the D form. Ends that are not written are not given here. PEG = not defined here

Tests used:
HCT-15 cells = assay: WST cell viability assay; type: cell-based, human; conditions: concentrations up to 100 μM, 48 hr
HCT116 cells = assay: WST cell viability assay; type: cell-based, human; conditions: concentrations up to 100 μM, 48 hr
[1] = tested on: HEK293 cells transiently transfected with BRAF^G469A; assay: Immunoblot of MAPK signaling in transiently transfected HEK293 cells; type: cell-based, human; conditions: for BRAF activity (phospho-MEK1/2): 0, 10, 25, 50, 75, 100 μM for 4 hr, 48 hr post-transfection
[2] = tested on: HEK293 cells transiently transfected with BRAF^WT; assay: as above; type: cell-based, human; conditions: for BRAF activity (phospho-MEK1/2): 0, 10, 25, 50, 75, 100 μM for 4 hr, 48 hr post-transfection
full-length (FL) BRAF^WT = full-length (FL) BRAF^WT (Homo sapiens, UniProt P15056); assay: ELISA kinase assay of purified full-length BRAF, probing phosphorylated MEK; type: biochemical
[3] = biological target: full-length (FL) BRAF^G469A (Homo sapiens, UniProt P15056, G469A); assay: as above; type: biochemical
[4] = tested on: p61 BRAF^V600E in HEK293 cells; assay: Immunoblot of HEK293 cells transfected with p61-BRAF^V600E; type: cell-based, human; conditions: increasing concentrations, 4 hr
Procedure, shortened: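 HEK293 cells were transiently transfected with 6X-His/FLAG-tagged p61-BRAF V600E in pcDNA4/TO. p61 is an aberrantly spliced BRAF of about 61 kDa. Cells were exposed to increasing concentrations of the TAT-tagged test peptide for 4 hr, then lysates were immunoblotted.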

full-length (FL) BRAF^G469A, sequence (P15056 whole entry G469A): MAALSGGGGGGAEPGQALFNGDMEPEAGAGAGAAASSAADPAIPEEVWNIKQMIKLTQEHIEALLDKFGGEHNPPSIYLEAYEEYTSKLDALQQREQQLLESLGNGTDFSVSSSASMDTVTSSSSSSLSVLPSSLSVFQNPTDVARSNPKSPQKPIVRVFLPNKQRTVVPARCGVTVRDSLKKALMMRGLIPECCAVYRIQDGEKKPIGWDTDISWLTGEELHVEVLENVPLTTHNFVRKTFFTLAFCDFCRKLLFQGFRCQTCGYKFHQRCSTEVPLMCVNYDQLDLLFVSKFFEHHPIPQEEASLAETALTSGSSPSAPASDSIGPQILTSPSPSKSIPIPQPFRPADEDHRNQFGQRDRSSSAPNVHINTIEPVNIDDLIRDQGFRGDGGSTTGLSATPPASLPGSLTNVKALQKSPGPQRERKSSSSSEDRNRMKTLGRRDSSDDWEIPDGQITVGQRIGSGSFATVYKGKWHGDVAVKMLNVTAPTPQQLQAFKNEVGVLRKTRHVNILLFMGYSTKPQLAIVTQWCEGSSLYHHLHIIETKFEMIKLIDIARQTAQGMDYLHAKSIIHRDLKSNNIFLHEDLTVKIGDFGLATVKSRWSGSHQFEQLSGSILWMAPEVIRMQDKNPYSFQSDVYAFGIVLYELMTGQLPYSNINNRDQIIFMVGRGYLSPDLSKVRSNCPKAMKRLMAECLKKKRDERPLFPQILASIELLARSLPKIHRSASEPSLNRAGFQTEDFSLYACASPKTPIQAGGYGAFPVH
full-length (FL) BRAF^WT, sequence (P15056 whole entry): as the sequence (P15056 whole entry G469A) above, with A469G counted along it

## GRKKRRQRRRPQ [TAT peptide, reference compound]
HCT-15 cells
  cell death: no cell death was observed
HCT116 cells
  cell death: no cell death was observed
[1]
  BRAF activity (phospho-MEK1/2): no inhibition effect was observed
[2]; immunoblot
  BRAF activity (phospho-MEK1/2): no inhibition effect was observed

## CC(C)(C)c1nc(-c2cccc(NS(=O)(=O)c3c(F)cccc3F)c2F)c(-c2ccnc(N)n2)s1 [dabrafenib, reference compound]
[2]; 0-10 μM for 1 hr, activates MAPK signaling at lower concentrations
  concentration at which dabrafenib alone acts as an inhibitor of MAPK signaling: above 10 μM

## THHVNILLFM [R/H-braftide]
full-length (FL) BRAF^WT
  IC50: 2490 to 4980 nM
[3]
  IC50: 625 to 3340 nM

## TAT-braftide (GRKKRRQRRRPQ[PEG]TRHVNILLFM; reading uncertain; also: PEG linker between TAT and braftide)
[4]
  pMEK and pERK levels: decrease in both pMEK and pERK levels
[1]
  BRAF activity (phospho-MEK1/2): significantly reduced the activity of BRAF in a dose-dependent manner
[1]; 0-100 μM for 4 hr
  protein levels of overexpressed BRAF and endogenous MEK1: markedly decreased in a dose-dependent manner
[2]; immunoblot
  BRAF activity (phospho-MEK1/2): significantly reduced the activity of BRAF in a dose-dependent manner
[2]; 0-100 μM for 4 hr, immunoblot
  protein levels of overexpressed BRAF and endogenous MEK1: markedly decreased in a dose-dependent manner
[2]; pre-treatment with 75 μM for 2 h, then dabrafenib 1 hr
  paradoxical effect caused by lower doses of dabrafenib: abrogated the paradoxical effect
